Laboratory results taken from ChEMBL document CHEMBL2331335, “Synthesis of hemslecin A derivatives: a new class of hepatitis B virus inhibitors” (Bioorg Med Chem Lett, 2013).

Assays:
Hepatitis B virus [1] = experiment: Antiviral activity against HBV infected in human HepG2.2.15 cells assessed as inhibition of viral e antigen production; format: functional, organism-based; details: HepG2 2.2.15
Summary of the method: (§1)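 Assayed in HBV-producing HepG 2.2.15 cells, with tenofovir as positive control. HBsAg, HBeAg and HBV DNA replication were each measured, and IC50 was taken as the compound concentration giving 50% inhibition of the given marker.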

[2] = Selectivity index, ratio of CC50 for human HepG2.2.15 cells to IC50 for HBV infected in human HepG2.2.15 cells assessed as inhibition of viral e antigen production; format: functional
Summary of the method: (§2)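 Selectivity index was calculated as CC50 (HepG 2.2.15 cytotoxicity) divided by IC50 for the given marker (HBV DNA replication, HBeAg or HBsAg), all measured in HepG 2.2.15 cells.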

Hepatitis B virus [3] = experiment: Antiviral activity against HBV infected in human HepG2.2.15 cells assessed as inhibition of viral DNA replication; format: functional, organism-based; details: HepG2 2.2.15; summary of the method: as §1
[4] = Cytotoxicity against human HepG2.2.15 cells; format: cell-based, HepG2 2.2.15
Summary of the method: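 Cytotoxicity was tested in HepG 2.2.15 cells alongside the anti-HBV assay. CC50 was taken as the compound concentration required to destroy 50% of the cells.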

[5] = Selectivity index, ratio of CC50 for human HepG2.2.15 cells to IC50 for HBV infected in human HepG2.2.15 cells assessed as inhibition of viral surface antigen production; format: functional; summary of the method: as §2
Hepatitis B virus [6] = experiment: Antiviral activity against HBV infected in human HepG2.2.15 cells assessed as inhibition of viral surface antigen production; format: functional, organism-based; details: HepG2 2.2.15; summary of the method: as §1
[7] = Selectivity index, ratio of CC50 for human HepG2.2.15 cells to IC50 for HBV infected in human HepG2.2.15 cells assessed as inhibition of viral DNA replication; format: functional; summary of the method: as §2

IC50 (Hepatitis B virus [1])	IC50 (Hepatitis B virus [3])	IC50 (Hepatitis B virus [6])	Compound	Ratio CC50/IC50 [2]	CC50 [4]	Ratio CC50/IC50 [5]	Ratio CC50/IC50 [7]
> 254 µM	2.8 µM	190 µM	CC(=O)O[C@@H]1[C@@H](O)C[C@@H]2C(=CC[C@@H]3[C@@]2(C)C(=O)C[C@]2(C)[C@@H]([C@@](C)(O)C(=O)CCC(C)(C)OC(C)=O)[C@H](O)C[C@@]32C)C1(C)C	<1	254 µM	1.3	89.7
> 12.4 µM	6.1 µM	> 12.4 µM	CCCC(=O)O[C@H]1C[C@@H]2C(=CC[C@@H]3[C@@]2(C)C(=O)C[C@]2(C)[C@@H]([C@@](C)(O)C(=O)CCC(C)(C)OC(C)=O)[C@H](O)C[C@@]32C)C(C)(C)[C@@H]1O	<1	12.4 µM	<1	2
> 60.6 µM	31.4 µM	> 60.6 µM	CC(C)(O)CCC(=O)[C@](C)(O)[C@H]1[C@H](O)C[C@@]2(C)[C@@H]3CC=C4[C@@H](C[C@H](O)[C@@H](O)C4(C)C)[C@]3(C)C(=O)C[C@]12C	<1	60.6 µM	<1	1.9
